# Test results from ChEMBL document CHEMBL1126092, “Design, synthesis, and biological evaluation of novel 4-substituted 1-methyl-1,2,3,6-tetrahydropyridine analogs of MPTP” (J Med Chem, 1992).
# B1: Amine oxidase [flavin-containing] B (Bos taurus) (protein)
# chain: MSSKCDVVVVGGGISGMAAAKLLHDSGLNVIVLEARDRVGGRTYTLRNQKVKYVDLGGSYVGPTQNHILRLSKELGLETYKVNEVERLIHHTKGKSYPFRGSFPSVWNPITYLDHNNLWRTMDDMGREIPSDAPWKAPLAEQWDLMTMKELLDKICWTESSKQLAILFVNLCVTAEIHEVSALWFLWYVKQCGGTTRIFSTSNGGQERKFVGGSGQVSERIMDLLGDRVKLERPVIHIDQTGENVLVETLNHELYEAKYVISAVPPVLGMKIHFNPPLPMMRNQLITRVPLGSVIKSIVYYKEPFWRNMDYCGSMIIEGEEAPVAYALDDTKPDGSYPAIIGFILAHKARKLARLTKEERLKKLCDLYAKVLGSQEALHPVHYEEKNWCEEQYSGGCYTSYFPPGIMTQYGRVLRQPVGRIYFAGTETATHWSGYMEGAVEAGERAAREILHAMGKIPEDEIWLPEPESVDVPAKPITTTFLQRHLPSVPGLLKLIGLTTIFSATALGFLAHKRGLLVRI
# Legend:
# [1] = substrate: CN1CC=C(OC(=O)N(C)C)CC1; assay: (§1) Tested against Monoamine oxidase B enzyme from bovine liver mitochondria
# Summary of the method: (§2)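 Bovine liver mitochondrial MAO-B, 0.05 unit/mL (unit = 1 μmol benzylamine→benzaldehyde per min; equivalent to 3.7 nmol protein), incubated at 37 °C in 0.1 M sodium phosphate pH 7.4. Reaction started by substrate addition, final 0.1–3.0 mM. Product formation monitored spectrophotometrically, initial rates taken 30–180 s after enzyme addition. Apparent Vmax and KM from double reciprocal plot.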
# [2] = substrate: CN1CC=C(Cc2ccccc2)CC1; assay: as §1; summary of the method: as §2
# [3] = substrate: CN1CC=C(OC(=O)N(C)c2ccccc2)CC1; assay: as §1; summary of the method: as §2
# [4] = substrate: CN1CC=C(Sc2ccccc2)CC1; assay: as §1; summary of the method: as §2
# [5] = substrate: CN1CC=C(Oc2ccccc2)CC1; assay: as §1; summary of the method: as §2
protein,measurement,setting,value
B1,Km,[1],7100 µM
same,Vmax,[1],0.401 µM/min
same,Km,[2],83 µM
same,Vmax,[2],0.222 µM/min
same,Km,[3],3850 µM
same,Vmax,[3],0.255 µM/min
same,Km,[4],80 µM
same,Vmax,[4],0.274 µM/min
same,Km,[5],234 µM
same,Vmax,[5],0.161 µM/min
